Reference: ChEMBL document CHEMBL1158356, “Synthesis, anti-tuberculosis activity and 3D-QSAR study of amino acid conjugates of 4-(adamantan-1-yl) group containing quinolines” (Eur J Med Chem, 2009)

test system: Mycobacterium tuberculosis; experiment: Antimycobacterial activity against rifampicin/isoniazid-susceptible Mycobacterium tuberculosis H37Rv ATCC 27294 at 6.25 ug/ml after 5 days by microplate alamar blue assay; type: functional; conditions: H37Rv ATCC 27294, 120 h
How it was run: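 M. tuberculosis H37Rv (ATCC 27294, rifampicin- and isoniazid-susceptible) screened by Microplate Alamar Blue Assay at a single concentration of 6.25; read-out is % growth inhibition. Compounds showing fluorescence were instead tested in the BACTEC 460 radiometric system.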

Structure (SMILES) | inhibition at 6.25 µg/mL [%]
NNC(=O)c1cc(C23CC4CC(CC(C4)C2)C3)c2ccccc2n1 | 99
COC(=O)[C@H](CCCCNC(=O)OCc1ccccc1)NC(=O)c1cc(C23CC4CC(CC(C4)C2)C3)c2ccccc2n1 | 78
CC(C)(C)OC(=O)N[C@@H](Cc1ccc(OCc2ccccc2)cc1)C(=O)NNC(=O)c1cc(C23CC4CC(CC(C4)C2)C3)c2ccccc2n1 | 42
COC(=O)[C@H](Cc1ccccc1)NC(=O)c1cc(C23CC4CC(CC(C4)C2)C3)c2ccccc2n1 | 60
N=C(N)NCCC[C@H](N)C(=O)NNC(=O)c1cc(C23CC4CC(CC(C4)C2)C3)c2ccccc2n1 | 92
NC(=O)c1cc(C23CC4CC(CC(C4)C2)C3)c2ccccc2n1 | 98
C[C@H](NC(=O)OC(C)(C)C)C(=O)NNC(=O)c1cc(C23CC4CC(CC(C4)C2)C3)c2ccccc2n1 | 88
NNC(=O)[C@H](Cc1ccccc1)NC(=O)c1cc(C23CC4CC(CC(C4)C2)C3)c2ccccc2n1 | 50
NNC(=O)[C@H](Cc1c[nH]c2ccccc12)NC(=O)c1cc(C23CC4CC(CC(C4)C2)C3)c2ccccc2n1 | 60
COC(=O)CNC(=O)c1cc(C23CC4CC(CC(C4)C2)C3)c2ccccc2n1 | 52
N[C@@H](Cc1c[nH]cn1)C(=O)NNC(=O)c1cc(C23CC4CC(CC(C4)C2)C3)c2ccccc2n1 | 88
NCC(=O)NNC(=O)c1cc(C23CC4CC(CC(C4)C2)C3)c2ccccc2n1 | 35
CC(C)(C)OC(=O)N[C@@H](Cc1ccccc1)C(=O)NNC(=O)c1cc(C23CC4CC(CC(C4)C2)C3)c2ccccc2n1 | 85
COC(=O)[C@H](CCCNC(=O)OCc1ccccc1)NC(=O)c1cc(C23CC4CC(CC(C4)C2)C3)c2ccccc2n1 | 66
COC(=O)[C@H](Cc1ccc(OCc2ccccc2)cc1)NC(=O)c1cc(C23CC4CC(CC(C4)C2)C3)c2ccccc2n1 | 58
CSCC[C@H](NC(=O)OC(C)(C)C)C(=O)NNC(=O)c1cc(C23CC4CC(CC(C4)C2)C3)c2ccccc2n1 | 56
CC(C)C[C@H](NC(=O)c1cc(C23CC4CC(CC(C4)C2)C3)c2ccccc2n1)C(=O)NN | 83
CCC(C)[C@H](NC(=O)OC(C)(C)C)C(=O)NNC(=O)c1cc(C23CC4CC(CC(C4)C2)C3)c2ccccc2n1 (some centres not stated) | 90
CC(C)(C)OC(=O)NCCC[C@H](NC(=O)OC(C)(C)C)C(=O)NNC(=O)c1cc(C23CC4CC(CC(C4)C2)C3)c2ccccc2n1 | 75
NC(=O)CC[C@H](N)C(=O)NNC(=O)c1cc(C23CC4CC(CC(C4)C2)C3)c2ccccc2n1 | 45
CC[C@H](C)[C@H](NC(=O)c1cc(C23CC4CC(CC(C4)C2)C3)c2ccccc2n1)C(=O)NN | 70
NCCC[C@H](N)C(=O)NNC(=O)c1cc(C23CC4CC(CC(C4)C2)C3)c2ccccc2n1 | 26
CC(C)C[C@H](NC(=O)OC(C)(C)C)C(=O)NNC(=O)c1cc(C23CC4CC(CC(C4)C2)C3)c2ccccc2n1 | 90
NCCCC[C@H](NC(=O)c1cc(C23CC4CC(CC(C4)C2)C3)c2ccccc2n1)C(=O)NN | 36
N[C@@H](Cc1c[nH]c2ccccc12)C(=O)NNC(=O)c1cc(C23CC4CC(CC(C4)C2)C3)c2ccccc2n1 | 56
NCCCC[C@H](N)C(=O)NNC(=O)c1cc(C23CC4CC(CC(C4)C2)C3)c2ccccc2n1 | 66
COC(=O)[C@H](CCC(N)=O)NC(=O)c1cc(C23CC4CC(CC(C4)C2)C3)c2ccccc2n1 | 55

test system: Mycobacterium tuberculosis; experiment: Antimycobacterial activity against rifampicin/isoniazid-susceptible Mycobacterium tuberculosis H37Rv ATCC 27294 by BACTEC 460 radiometric method; type: functional, organism-based; conditions: not given
How it was run: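 Radiometric BACTEC 460 growth test on H37Rv (ATCC 27294). Compounds reaching at least 90% inhibition at 6.25 were retested at the lower concentrations 3.125 and 1.0, with % inhibition recorded. […] Isoniazid served as the reference standard.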

Structure (SMILES) | IC50 [µM]
COC(=O)[C@H](CCCCNC(=O)OCc1ccccc1)NC(=O)c1cc(C23CC4CC(CC(C4)C2)C3)c2ccccc2n1 | 3.16
CC(C)(C)OC(=O)N[C@@H](Cc1ccc(OCc2ccccc2)cc1)C(=O)NNC(=O)c1cc(C23CC4CC(CC(C4)C2)C3)c2ccccc2n1 | 12.9
COC(=O)[C@H](Cc1ccccc1)NC(=O)c1cc(C23CC4CC(CC(C4)C2)C3)c2ccccc2n1 | 8.91
N=C(N)NCCC[C@H](N)C(=O)NNC(=O)c1cc(C23CC4CC(CC(C4)C2)C3)c2ccccc2n1 | 1.15
C[C@H](NC(=O)OC(C)(C)C)C(=O)NNC(=O)c1cc(C23CC4CC(CC(C4)C2)C3)c2ccccc2n1 | 1.74
NNC(=O)[C@H](Cc1ccccc1)NC(=O)c1cc(C23CC4CC(CC(C4)C2)C3)c2ccccc2n1 | 13.5
NNC(=O)[C@H](Cc1c[nH]c2ccccc12)NC(=O)c1cc(C23CC4CC(CC(C4)C2)C3)c2ccccc2n1 | 8.32
COC(=O)CNC(=O)c1cc(C23CC4CC(CC(C4)C2)C3)c2ccccc2n1 | 15.5
N[C@@H](Cc1c[nH]cn1)C(=O)NNC(=O)c1cc(C23CC4CC(CC(C4)C2)C3)c2ccccc2n1 | 1.86
NCC(=O)NNC(=O)c1cc(C23CC4CC(CC(C4)C2)C3)c2ccccc2n1 | 30.2
CC(C)(C)OC(=O)N[C@@H](Cc1ccccc1)C(=O)NNC(=O)c1cc(C23CC4CC(CC(C4)C2)C3)c2ccccc2n1 | 1.95
COC(=O)[C@H](CCCNC(=O)OCc1ccccc1)NC(=O)c1cc(C23CC4CC(CC(C4)C2)C3)c2ccccc2n1 | 5.89
COC(=O)[C@H](Cc1ccc(OCc2ccccc2)cc1)NC(=O)c1cc(C23CC4CC(CC(C4)C2)C3)c2ccccc2n1 | 7.94
CSCC[C@H](NC(=O)OC(C)(C)C)C(=O)NNC(=O)c1cc(C23CC4CC(CC(C4)C2)C3)c2ccccc2n1 | 8.91
CC(C)C[C@H](NC(=O)c1cc(C23CC4CC(CC(C4)C2)C3)c2ccccc2n1)C(=O)NN | 2.95
CCC(C)[C@H](NC(=O)OC(C)(C)C)C(=O)NNC(=O)c1cc(C23CC4CC(CC(C4)C2)C3)c2ccccc2n1 (some centres not stated) | 1.29
CC(C)(C)OC(=O)NCCC[C@H](NC(=O)OC(C)(C)C)C(=O)NNC(=O)c1cc(C23CC4CC(CC(C4)C2)C3)c2ccccc2n1 | 3.09
NC(=O)CC[C@H](N)C(=O)NNC(=O)c1cc(C23CC4CC(CC(C4)C2)C3)c2ccccc2n1 | 17
CC[C@H](C)[C@H](NC(=O)c1cc(C23CC4CC(CC(C4)C2)C3)c2ccccc2n1)C(=O)NN | 6.17
NCCC[C@H](N)C(=O)NNC(=O)c1cc(C23CC4CC(CC(C4)C2)C3)c2ccccc2n1 | 40.7
CC(C)C[C@H](NC(=O)OC(C)(C)C)C(=O)NNC(=O)c1cc(C23CC4CC(CC(C4)C2)C3)c2ccccc2n1 | 1.29
NCCCC[C@H](NC(=O)c1cc(C23CC4CC(CC(C4)C2)C3)c2ccccc2n1)C(=O)NN | 19.5
N[C@@H](Cc1c[nH]c2ccccc12)C(=O)NNC(=O)c1cc(C23CC4CC(CC(C4)C2)C3)c2ccccc2n1 | 9.77
NCCCC[C@H](N)C(=O)NNC(=O)c1cc(C23CC4CC(CC(C4)C2)C3)c2ccccc2n1 | 7.24
COC(=O)[C@H](CCC(N)=O)NC(=O)c1cc(C23CC4CC(CC(C4)C2)C3)c2ccccc2n1 | 11.5
